{"source": "ChEMBL document CHEMBL1806443", "about": "“Novel imidazo[4,5-b]pyridine and triaza-benzo[c]fluorene derivatives: synthesis, antiproliferative activity and DNA binding studies” (Eur J Med Chem, 2011)", "key": {"[1]": {"tested_on": "HEp-2", "assay": "Cytostatic activity against human Hep2 cells at 1 to 10 uM after 72 hrs by MTT assay", "assay_type": "functional, cell-based", "method_in_brief": "(§1)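 Monolayers in DMEM with 10% FBS, 2 mM L-glutamine, penicillin and streptomycin (37 °C, 5% CO2) were seeded at 3000–6000 cells/well on day 0. Five 10-fold dilutions (0.01–100 µM) were added, followed by 72-h incubation and MTT read-out. Absorbances were converted to percentage growth by the NIH formulae. Each point was run in quadruplicate in three experiments; ANOVA with Tukey test.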"}, "[2]": {"tested_on": "SK-BR-3", "assay": "Cytostatic activity against human SKBR3 cells at 1 to 10 uM after 72 hrs by MTT assay", "assay_type": "functional, cell-based", "method_in_brief": "as §1"}, "[3]": {"tested_on": "Nucleic Acid", "assay": "Binding affinity to calf thymus DNA assessed as change in melting temperature at compound to polynucleotide ratio of 0.1 by UV-VIS spectroscopic analysis", "assay_type": "nucleic-acid assay", "conditions": "Bos taurus", "method_in_brief": "(§2)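 ct-DNA alone or with compound at set r = [compound]/[polynucleotide], in cacodylate buffer pH 7.0, I = 0.05 mol dm^-3. Absorbance at 260 nm followed against temperature, ligand absorbance subtracted, curves normalized. Tm is the transition midpoint, from the first-derivative maximum or by tangent method. ΔTm = Tm(complex) − Tm(free DNA), mean of ≥2 runs, error ±0.5 °C.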"}, "[4]": {"tested_on": "Nucleic Acid", "assay": "Binding affinity to calf thymus DNA assessed as change in melting temperature at compound to polynucleotide ratio of 0.5 by UV-VIS spectroscopic analysis", "assay_type": "nucleic-acid assay", "conditions": "Bos taurus", "method_in_brief": "as §2"}, "[5]": {"tested_on": "HeLa", "assay": "Cytostatic activity against human HeLa cells at 1 to 10 uM after 72 hrs by MTT assay", "assay_type": "functional, cell-based", "method_in_brief": "as §1"}, "[6]": {"tested_on": "Nucleic Acid", "assay": "Binding affinity to calf thymus DNA assessed as appearance of weak, negative induced CD band at > 300 nm wavelength by circular dichroism spectroscopy", "assay_type": "nucleic-acid assay", "conditions": "Bos taurus", "method_in_brief": "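CD spectra of ct-DNA (1.0 × 10^-5 mol dm^-3, as phosphate) titrated with compound at 25 °C. Sodium cacodylate buffer pH 7.0, I = 0.05 mol dm^-3, 1 cm quartz cuvette. DNA band (~274–275 nm) and induced bands above 300 nm followed versus r = [compound]/[ct-DNA].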"}, "[7]": {"tested_on": "Nucleic Acid", "assay": "Binding affinity to calf thymus DNA assessed as UV/Vis spectral change at compound to DNA ratio of 0.24 by UV/Vis titrations", "conditions": "Bos taurus"}, "[8]": {"tested_on": "Nucleic Acid", "assay": "Binding affinity to calf thymus DNA assessed as hypochromic changes at 330 nm wavelength by UV-Vis spectrophotometric titrations", "assay_type": "nucleic-acid assay", "conditions": "Bos taurus", "method_in_brief": "(§3)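 UV/Vis titration: aliquots of ct-DNA (concentration as phosphate) added to compound solution in sodium cacodylate buffer pH 7.0, I = 0.05 mol dm^-3, 1 cm quartz cuvettes. Hypochromism followed at band maxima. Compound absorbance linear up to 2.0 × 10^-5 mol dm^-3. Binding data fitted by the Scatchard equation.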"}, "[9]": {"tested_on": "Nucleic Acid", "assay": "Binding affinity to calf thymus DNA assessed as change in melting temperature at compound to polynucleotide ratio of 0.2 by UV-VIS spectroscopic analysis", "assay_type": "nucleic-acid assay", "conditions": "Bos taurus", "method_in_brief": "as §2"}, "[10]": {"tested_on": "Nucleic Acid", "assay": "Binding affinity to calf thymus DNA assessed as hypochromic changes at 343 nm wavelength by UV-Vis spectrophotometric titrations", "assay_type": "nucleic-acid assay", "conditions": "Bos taurus", "method_in_brief": "as §3"}, "[11]": {"tested_on": "MIA PaCa-2", "assay": "Cytostatic activity against human MIAPaCa2 cells at 1 to 10 uM after 72 hrs by MTT assay", "assay_type": "functional, cell-based", "method_in_brief": "as §1"}, "[12]": {"tested_on": "Nucleic Acid", "assay": "Binding affinity to calf thymus DNA assessed as change in melting temperature at compound to polynucleotide ratio of 0.3 by UV-VIS spectroscopic analysis", "assay_type": "nucleic-acid assay", "conditions": "Bos taurus", "method_in_brief": "as §2"}, "[13]": {"tested_on": "MCF7", "assay": "Cytostatic activity against human MCF7 cells at 1 to 10 uM after 72 hrs by MTT assay", "assay_type": "functional, cell-based", "method_in_brief": "as §1"}, "[14]": {"tested_on": "SW-620", "assay": "Cytostatic activity against human SW620 cells at 1 to 10 uM after 72 hrs by MTT assay", "assay_type": "functional, cell-based", "method_in_brief": "as §1"}}, "note": "Activity calls are given as the source filed them. The rule behind the calls is not given here."}
{"smiles": "Nc1ccc2c(ccc3nc4ncccc4n32)c1", "values": [{"measurement": "Activity", "setting": "[1]", "value": "Active"}, {"measurement": "Activity", "setting": "[2]", "value": "Active"}, {"measurement": "ΔTm", "setting": "[3]", "value": 0.7, "unit": "°C"}, {"measurement": "ΔTm", "setting": "[4]", "value": 1.3, "unit": "°C"}, {"measurement": "Activity", "setting": "[5]", "value": "Active"}, {"measurement": "Activity", "setting": "[6]", "value": "inactive"}, {"measurement": "log Ks", "setting": "[7]", "value": 4.6}, {"measurement": "Activity", "setting": "[8]", "value": 26, "unit": "%"}, {"measurement": "ΔTm", "setting": "[9]", "value": 1.4, "unit": "°C"}, {"measurement": "Activity", "setting": "[10]", "value": 18, "unit": "%"}, {"measurement": "Activity", "setting": "[11]", "value": "Active"}, {"measurement": "ΔTm", "setting": "[12]", "value": 0.2, "unit": "°C"}, {"measurement": "Activity", "setting": "[13]", "value": "Active"}, {"measurement": "Activity", "setting": "[14]", "value": "Active"}]}
